The list is not random: actives were taken first. Their share in the collection is about 1.8%.
TDP2 inh: human TDP2 enzyme inhibitors, primary screen, biochemical, epi absorbance, recombinant enzyme; inhibition, % at 12.8 µM; T5PNP hydrolysis, p-nitrophenol absorbance 415 nm; Tyrosyl-DNA phosphodiesterase 2 (Homo sapiens), O95551; 0.34% of 370,000 active; AID 720702, 2013;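 active means inhibition above the mean of all tested compounds plus 3 SD, set per campaign, cut at about 25% in these data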;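 further: 0% = DMSO with enzyme and 100% = buffer with substrate but no TDP2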
Target sequence (O95551 whole entry, looked up): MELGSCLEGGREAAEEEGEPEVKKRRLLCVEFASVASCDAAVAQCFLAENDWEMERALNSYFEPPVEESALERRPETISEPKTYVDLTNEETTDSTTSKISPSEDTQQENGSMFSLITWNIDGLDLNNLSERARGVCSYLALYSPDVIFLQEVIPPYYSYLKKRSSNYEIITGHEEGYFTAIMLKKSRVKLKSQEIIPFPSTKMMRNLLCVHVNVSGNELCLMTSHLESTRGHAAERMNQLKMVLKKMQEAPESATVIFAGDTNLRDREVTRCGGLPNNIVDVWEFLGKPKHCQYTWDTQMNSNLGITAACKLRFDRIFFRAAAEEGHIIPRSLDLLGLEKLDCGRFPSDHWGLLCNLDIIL
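System: recombinant human TDP2 / Amount: 120 nM TDP2 per well / Also added: 5 mM T5PNP chromogenic substrate / Doses: 12.8 µM single point, 1% DMSO / Incubation: 2 h at 37 °C / Detection: p-Nitrophenol epi absorbance / Evaluation: % inhibition relative to enzyme-containing and enzyme-free wells / Repeats: singlicate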
LEDGF integ inh: blockers of LEDGF/p75-dependent integrase strand transfer – biochemical, TR-FRET, high throughput, primary screen; inhibition, % at 3.7 µM; 0.64% of 370,000 active; TR-FRET IN-LEDGF/p75 DNA integration, Eu/Cy5;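 active means inhibition above the screen-wide mean plus 3 SD, cut at about 13% in these data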;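 further: signal is the Cy5 over europium emission ratio at 671 and 618 nm; 0% = plate median of compound wells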
MBD2 DNA inh: inhibitors of MBD2 binding to methylated DNA, primary screen, biochemical, TR-FRET, DNA-binding domain, human | 0.31% of 370,000 active | inhibition, % at 4.4 µM | MBD2 binding to methylated oligonucleotide; in the data active means inhibition above about 13%
NSD2 inh: NSD2 histone methyltransferase inhibitors, primary screen, biochemical, AlphaScreen, single concentration, set 2 | Histone-lysine N-methyltransferase NSD2 (Homo sapiens), O96028 | NSD2 peptide methylation, 120 min | inhibition, % at 12.5 µM | 0.54% of 310,000 active; in the data active means inhibition above about 50%
UHRF1 MBD2 ctr: UHRF1 methylated DNA binding inhibitors, primary screen, counter-screen for MBD2 inhibitor project, biochemical, TR-FRET, human UHRF1, single concentration | inhibition, % at 4.4 µM | AID 687016, 2013 | UHRF1 binding to methylated oligo | 0.75% of 370,000 active; in the data active means inhibition above about 21%;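 further: UHRF1 SRA domain binding a hemimethylated CpG hairpin DNA probe; 0% = median of test compound wells and 100% = reference inhibitor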
Casp6 inh: human caspase-6 inhibitors, primary screen, biochemical, VEID-R110 fluorescence, single point, set 2 | P55212 | purified caspase-6, Z-VEID-R110 cleavage fluorescence | inhibition, % at 12.5 µM | 0.53% of 350,000 active;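 active means mean inhibition across replicates at least about 35%, with every replicate also reaching that limit, limit read from the data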;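 further: 0% = median of neutral control wells and 100% = no fluorescence left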
Target sequence (P55212 24-179 limits assumed): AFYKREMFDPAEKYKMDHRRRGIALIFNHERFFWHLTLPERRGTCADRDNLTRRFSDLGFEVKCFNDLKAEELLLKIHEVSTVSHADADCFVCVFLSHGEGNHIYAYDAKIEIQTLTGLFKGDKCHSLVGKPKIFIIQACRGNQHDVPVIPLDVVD
Target sequence (P55212 194-293 limits assumed): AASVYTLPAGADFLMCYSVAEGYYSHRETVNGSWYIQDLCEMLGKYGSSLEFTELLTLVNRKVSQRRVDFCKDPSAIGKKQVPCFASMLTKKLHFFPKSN
An asterisk follows results filed as active; x = no result shown.

SMILES	TDP2 inh	LEDGF integ inh	MBD2 DNA inh	NSD2 inh	UHRF1 MBD2 ctr	Casp6 inh
C[C@H](CO)N1C[C@H](C)[C@@H](CN(C)C(=O)CC2CC2)Oc2ncc(-c3ccc(C#N)cc3)cc2C1=O	x	x	x	x	x	-1.1
CC(C)(C)c1ccc(OCCCN2CCCC2)cc1	-11.8	-0.9	3.2	3.2	24.4*	-28.8
CC(C)c1cn(CC[C@H]2CC[C@@H](NC(=O)C3CCC3)[C@H](CO)O2)nn1	x	x	x	x	x	1.0
Cc1c(N2C(=O)/C(=C\c3ccccc3O)SC2=S)c(=O)n(-c2ccccc2)n1C	9.3	2.2	-4.0	1.7	-3.6	1.7
O=C(C[C@H]1CC[C@@H]2[C@H](COC[C@H](O)CN2C(=O)c2ccc3c(c2)OCO3)O1)NC1Cc2ccccc2C1	x	x	x	x	x	-2.3
CO[C@@H]1CN(C)C(=O)c2cc(NS(=O)(=O)CC(F)(F)F)ccc2OC[C@@H](C)N(C(=O)NC(C)C)C[C@@H]1C	x	x	x	x	x	-3.9
COCCCNC(=O)/C(C#N)=C/c1c(N2CCN(C)CC2)nc2c(C)cccn2c1=O	-0.7	2.2	-6.8	5.5	52.4*	-6.6
Cc1ccc(-n2c(C)nn(Cc3ccc([N+](=O)[O-])cc3)c2=O)cc1	-21.4	-5.5	0.6	-2.7	0.0	-4.8
N=C(N)SCc1ncccc1O	x	x	x	11.7	x	42.6*
CN(C)c1ccc(NC(=O)CSc2nnc(-c3ccco3)c(-c3ccco3)n2)cc1	6.6	11.0	-2.1	5.9	-10.3	2.0
CCOC(=O)C(C)Oc1cc(Cl)c(C=O)cc1OC (stereo not drawn)	13.4	2.1	-1.2	0.2	62.3*	0.8
CCOC(=O)c1ccc(N2CSC3=C(C#N)C(c4ccc(OC)cc4OC)CC(=O)N3C2)cc1 (stereo not drawn)	8.1	0.5	-3.5	x	-0.8	-0.2
CCCC(=O)Nc1ccc2c(c1)C(=O)N(C)[C@@H]1CC[C@@H](CC(=O)NCCc3ccncc3)O[C@H]1CO2	x	x	x	x	x	2.2
O=C(CN1C(=O)S/C(=C\C=C\c2ccccc2)C1=O)Nc1ccc(C(=O)O)cc1	-6.2	-4.5	-0.9	19.5	-0.2	44.0*
O=C(N/N=C/c1cccnc1)c1cc(-c2cccs2)nc2ccccc12	3.6	1.0	0.6	-1.2	0.3	x
Cc1cnc(CN(C)Cc2c(C(=O)N3CCCCCCC3)nc3ccc(Cl)cn23)[nH]1	-13.0	0.3	-1.9	2.8	-0.8	10.2
COc1cc2c(ccc3cc(OC)c(OC)c(O)c32)cc1O	7.6	36.4*	26.9*	x	52.5*	85.7*
Cc1c(C(=O)N2CCCCC2)c(S(=O)(=O)N2c3ccccc3CC2C)c(C)n1C (stereo not drawn)	-6.8	3.3	2.4	-1.6	22.7*	-1.5
Nc1ccc2cn[nH]c2c1	0.9	1.4	-3.5	x	-4.6	44.0*
C=CCCC1CN(CC=C)S(=O)(=O)c2c(F)cccc2O1 (stereo not drawn)	5.8	0.9	7.7	x	22.1*	0.8
COc1ccc(-c2cnc3c(c2)C(=O)N([C@H](C)CO)C[C@H](C)[C@H](CN(C)S(=O)(=O)c2ccc(C#N)cc2)O3)cc1	x	x	x	x	x	-0.1
CCn1c(SCC(=O)NC2CCCCC2)nnc1-c1cccs1	9.1	2.0	4.4	-0.9	-0.7	-8.3
COc1ccc(-c2nc3c(C(=O)NCCN(C)C)cccc3c3ccccc23)cc1	-1.4	-7.2	12.6	4.0	-13.9	-14.7
CC1Cc2ccccc2N1C(=O)CSc1ccccn1 (stereo not drawn)	-1.3	-6.5	3.6	-3.2	5.4	0.6
Cc1cccnc1NC(=O)/C=C/c1ccc2c(c1)OCO2	13.5	7.3	6.2	-0.2	23.4*	x
SMILES	TDP2 inh	LEDGF integ inh	MBD2 DNA inh	NSD2 inh	UHRF1 MBD2 ctr	Casp6 inh
CCCCn1c(N)c(N(CC(C)C)C(=O)c2cc(-c3ccco3)nc3ccccc23)c(=O)[nH]c1=O	-10.2	1.9	1.2	3.6	3.2	39.3*
CCN(CC)C(=O)Oc1ccc2c(c1)O/C(=C\c1ccco1)C2=O	-6.3	2.0	4.1	4.7	5.3	16.6
COC(=O)C1CN(C2CC2)CCS(=O)(=O)N1Cc1cn(Cc2ccc(OC)cc2)nn1 (stereo not drawn)	-3.6	-2.5	0.3	x	2.7	x
CCCCOc1ccc(C(=O)OCC(=O)N2CCOCC2)cc1	-14.1	2.0	-2.8	-3.5	5.3	61.4*
CCOC(=O)c1cnc2ccccc2c1Nc1ccc(C(=O)O)cc1	-1.2	-0.8	2.8	0.7	25.6*	-1.6
Cc1ccc(-c2n[nH]c(=S)n2Cc2ccccc2)cc1	-4.0	-1.9	4.0	32.4	1.8	x
O=C1CN(C(=O)C2CCCC2)CCN1	-3.4	-1.3	-0.1	1.7	63.3*	23.6
COC(=O)C1CN(Cc2cn(Cc3ccccc3)nn2)CCS(=O)(=O)N1Cc1ccccc1 (stereo not drawn)	-5.8	-0.6	5.7	x	28.1*	x
Cc1ccccc1CN1[C@@H](C)[C@H](c2ccccc2)Oc2cccc(NCC(C)C)c2S1(=O)=O	-8.4	1.8	-4.9	x	-2.0	63.0*
CN(CC(=O)Nc1cccc2ccccc12)C(=O)c1ccc(F)cc1F	6.5	0.3	3.2	3.4	29.0*	-1.9
Cc1ccc2cc(N)ccc2n1	-4.2	-5.6	-6.8	13.9	-0.6	61.5*
Cc1cc(C)cc(OCC(=O)NC2CCCc3ccccc32)c1 (stereo not drawn)	3.3	0.3	-0.9	-1.7	21.3*	x
CCCC(=O)Nc1ccc2c(c1)C(=O)N(C)[C@@H]1CC[C@H](CC(=O)NCc3ccccc3Cl)O[C@H]1CO2	x	x	x	x	x	0.3
CN(C)c1ccc(C(=O)OCC(=O)N2CCOCC2)cc1	1.7	0.4	0.0	0.0	1.1	-0.1
O=[N+]([O-])c1ccc(S(=O)(=O)N2CCC3(CC2)OCCN3S(=O)(=O)c2cccs2)cc1	-11.8	-4.2	3.4	11.7	-1.8	35.6*
C(=C\c1ccc(C2[C@H]3CNC[C@@H]2N3Cc2ccccn2)cc1)/c1ccccc1 (stereo partly drawn)	x	x	x	x	x	50.0*
CN1CCN(CCCCOc2ccc(F)cc2)CC1	8.9	3.8	12.0	-1.0	21.8*	x
O=S(=O)(O)c1cc(O)c2ccc(Nc3ccccc3)cc2c1	16.9	31.8*	36.4*	104.7*	64.1*	94.7*
O=C(NC1CCN(S(=O)(=O)c2ccc(Cl)cc2)CC1)c1cccnc1	2.2	-0.5	9.5	27.7	31.4*	0.4
c1ccc2[nH]c3cc4ncnc4cc3nc2c1	-3.6	2.7	-11.8	18.6	-17.8	68.5*
C[C@@H]1CN([C@H](C)CO)C(=O)c2cc(NC(=O)C3CC3)ccc2O[C@H]1CN(C)S(=O)(=O)c1cccs1	x	x	x	x	x	0.7
COc1ccc(C=C2SC(=S)N(CCCC(=O)Nc3ccc(C(=O)O)c(O)c3)C2=O)cc1OC	-9.3	1.0	-5.2	x	-3.4	26.5

Source: PubChem BioAssay
